Assay results reported in ChEMBL document CHEMBL1138348, “A p-[18F]fluoroethoxyphenyl bicyclic nucleoside analogue as a potential positron emission tomography imaging agent for varicella-zoster virus thymidine kinase gene expression” (J Med Chem, 2007).

Tests used:
[1] = Inhibition of Varicella zoster virus thymidine kinase; set-up: species or system Human alphaherpesvirus 3
Method in brief: (§1)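 Purified recombinant VZV TK (7.75 ng), HSV-1 TK (226 ng) or human cytosolic TK-1 (455 ng) in 50 mM Tris-HCl pH 8.0, 2.5 mM MgCl2, 10 mM DTT, 2.5 mM ATP, 1 mg/mL BSA, 10 mM NaF, with 1 µM final [CH3-3H]dThd substrate. Incubated 30 min at 37 °C with varied compound concentrations; the reaction was linear over this time. Product bound on DE-81 filters, washed, and counted by liquid scintillation. Result reported as IC50.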

[2] = Inhibition of HSV1 thymidine kinase; set-up: species or system Human alphaherpesvirus 1; method in brief: as §1
[3] = biological target: T1, Thymidine kinase, cytosolic (Homo sapiens, UniProt P04183); assay: Inhibition of human cytosolic thymidine kinase 1; method in brief: as §1
T1 sequence (P04183 whole entry): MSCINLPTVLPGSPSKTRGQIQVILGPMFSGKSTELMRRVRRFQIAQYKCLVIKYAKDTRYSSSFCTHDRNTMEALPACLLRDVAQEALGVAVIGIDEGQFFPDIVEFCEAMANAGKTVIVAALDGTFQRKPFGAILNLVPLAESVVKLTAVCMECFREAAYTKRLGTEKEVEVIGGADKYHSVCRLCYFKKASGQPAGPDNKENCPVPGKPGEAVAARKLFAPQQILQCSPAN

Brain [4] = assay: Biodistribution in NMRI mouse brain assessed as radioactivity after 60 mins; format: ADME, organism-based; conditions: in vivo, 1 h
Method in brief: (§2)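 Male NMRI mice (37–43 g) given 0.1 mL HPLC-purified tracer (diluted in water for injection, EtOH <5%; 37 MBq/mL for 11C tracer, 3.7 MBq/mL for 18F tracer) via tail vein under ketamine/xylazine ip anaesthesia. Decapitation at 2 or 60 min, n=3 per time point. Organs dissected, weighed, gamma counted. Results given as %ID (cpm organ/total cpm recovered) or SUV. Blood mass taken as 7% of body mass. Mean ± SD.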

Liver [5] = assay: Biodistribution in NMRI mouse liver assessed as radioactivity after 2 mins; format: ADME, organism-based; conditions: in vivo; method in brief: as §2
Brain [6] = assay: Biodistribution in NMRI mouse brain assessed as radioactivity after 2 mins; format: ADME, organism-based; conditions: in vivo; method in brief: as §2
Stomach [7] = assay: Biodistribution in NMRI mouse stomach assessed as radioactivity after 2 mins; format: ADME, organism-based; conditions: in vivo; method in brief: as §2
Lung [8] = assay: Biodistribution in NMRI mouse lungs assessed as radioactivity after 60 mins; format: ADME, organism-based; conditions: in vivo, 1 h; method in brief: as §2
Blood [9] = assay: Biodistribution in NMRI mouse blood assessed as radioactivity after 2 mins; format: ADME, organism-based; conditions: in vivo; method in brief: as §2
Intestine [10] = assay: Biodistribution in NMRI mouse intestine assessed as radioactivity after 2 mins; format: ADME, organism-based; conditions: in vivo; method in brief: as §2
Mus musculus [11] = species on record: Mus musculus; assay: Biodistribution in NMRI mouse carcass assessed as radioactivity after 2 mins; format: ADME, organism-based; conditions: in vivo; method in brief: as §2
Mus musculus [12] = species on record: Mus musculus; assay: Biodistribution in NMRI mouse urine assessed as radioactivity after 2 mins; format: ADME, organism-based; conditions: in vivo; method in brief: as §2
Stomach [13] = assay: Biodistribution in NMRI mouse stomach assessed as radioactivity after 60 mins; format: ADME, organism-based; conditions: in vivo, 1 h; method in brief: as §2
Mus musculus [14] = species on record: Mus musculus; assay: Biodistribution in NMRI mouse carcass assessed as radioactivity after 60 mins; format: ADME, organism-based; conditions: in vivo, 1 h; method in brief: as §2
[15] = Partition coefficient, log P in 1-octanol and phosphate buffer at pH 7.4; format: physicochemical; conditions: 1-octanol/phosphate buffer
Method in brief: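 HPLC-isolated tracer (about 550 kBq 11C or 185 kBq 18F) partitioned between 1-octanol and 0.025 M phosphate buffer pH 7.4 (2 mL each). Vortexed 2 min at room temperature, centrifuged 1837 g for 5 min. Aliquots of both phases weighed and gamma counted. P calculated as the cpm/mL ratio after density correction; n=6.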

Kidney [16] = assay: Biodistribution in NMRI mouse kidney assessed as radioactivity after 2 mins; format: ADME, organism-based; conditions: in vivo; method in brief: as §2
Lung [17] = assay: Biodistribution in NMRI mouse lungs assessed as radioactivity after 2 mins; format: ADME, organism-based; conditions: in vivo; method in brief: as §2
Mus musculus [18] = species on record: Mus musculus; assay: Biodistribution in NMRI mouse spleen + pancreas assessed as radioactivity after 2 mins; format: ADME, organism-based; conditions: in vivo; method in brief: as §2
Intestine [19] = assay: Biodistribution in NMRI mouse intestine assessed as radioactivity after 60 mins; format: ADME, organism-based; conditions: in vivo, 1 h; method in brief: as §2
Kidney [20] = assay: Biodistribution in NMRI mouse kidney assessed as radioactivity after 60 mins; format: ADME, organism-based; conditions: in vivo, 1 h; method in brief: as §2
Blood [21] = assay: Biodistribution in NMRI mouse blood assessed as radioactivity after 60 mins; format: ADME, organism-based; conditions: in vivo, 1 h; method in brief: as §2
Mus musculus [22] = species on record: Mus musculus; assay: Biodistribution in NMRI mouse spleen + pancreas assessed as radioactivity after 60 mins; format: ADME, organism-based; conditions: in vivo, 1 h; method in brief: as §2
Mus musculus [23] = species on record: Mus musculus; assay: Biodistribution in NMRI mouse urine assessed as radioactivity after 60 mins; format: ADME, organism-based; conditions: in vivo, 1 h; method in brief: as §2
[24] = Drug uptake in LV-VZVTK-IP transduced 293T cells assessed as radioactivity at 1.1 MBq after 0.5 hrs; format: ADME, cell-based; conditions: human, hek-293t
Method in brief: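 293T cells stably transduced with lentivirus carrying VZV-tk-IRES-pac (kept in 1 µg/mL puromycin), alongside untransduced control 293T cells. Plated in triplicate at 200 000 cells/well. After 24 h, fresh medium with HPLC-purified tracer added: 1.1 MBq (11C tracer, 0.5 h) or 185 kBq (18F tracer, 3 h), 37 °C. Cells washed with ice-cold PBS and lysed. Gamma counting. Uptake given as % of total radioactivity per mg protein (Bio-Rad assay).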

Heart [25] = assay: Biodistribution in NMRI mouse heart assessed as radioactivity after 60 mins; format: ADME, organism-based; conditions: in vivo, 1 h; method in brief: as §2
Heart [26] = assay: Biodistribution in NMRI mouse heart assessed as radioactivity after 2 mins; format: ADME, organism-based; conditions: in vivo; method in brief: as §2
Liver [27] = assay: Biodistribution in NMRI mouse liver assessed as radioactivity after 60 mins; format: ADME, organism-based; conditions: in vivo, 1 h; method in brief: as §2

Q: For `O=c1nc2oc(-c3cccc(OCCCCCCF)c3)cc2cn1[C@H]1C[C@H](O)[C@@H](CO)O1`, which IC50 [1] is on record?
A: The IC50 was > 500 µM.

Q: And the IC50 [2]?
A: Its IC50 is > 500 µM.

Q: What about the IC50 [3] of the same compound?
A: Its IC50 is > 500 µM.

Q: What does the source list for `[11CH3]Oc1ccc(-c2cc3cn([C@H]4C[C@H](O)[C@@H](CO)O4)c(=O)nc3o2)cc1`?
A: Drug uptake (Brain [4]): 0 %ID; Drug uptake (Liver [5]): 20.3 %ID; Drug uptake (Brain [6]): 0 %ID; Drug uptake (Stomach [7]): 1.2 %ID; Drug uptake (Lung [8]): 0.1 %ID; Drug uptake (Blood [9]): 7.1 %ID; Drug uptake (Intestine [10]): 16.8 %ID; Drug uptake (Mus musculus [11]): 29.5 %ID; Drug uptake (Mus musculus [12]): 1.4 %ID; Drug uptake (Stomach [13]): 1 %ID; Drug uptake (Mus musculus [14]): 5.8 %ID; logD [15]: 1.3; Drug uptake (Kidney [16]): 22.9 %ID; Drug uptake (Lung [17]): 1.2 %ID; Drug uptake (Mus musculus [18]): 1.5 %ID; Drug uptake (Intestine [19]): 46.7 %ID; Drug uptake (Kidney [20]): 1.4 %ID; Drug uptake (Blood [21]): 0.6 %ID; Drug uptake (Mus musculus [22]): 0.4 %ID; Drug uptake (Mus musculus [23]): 34.3 %ID; Drug uptake [24]: 28.8 %ID; Drug uptake (Heart [25]): 0 %ID; Drug uptake (Heart [26]): 0.5 %ID; Drug uptake (Liver [27]): 9.9 %ID
